RGS4 act = potentiators or activators of RGS4. HEK293 M3R/inducible RGS4, carbachol calcium flux Fluo4; stronger effect = lower value. B-score at 10 µM. 0.92% of 310,000 active. AID 463111;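 active = B-score of the integrated calcium signal more than 4 SD below the library mean, with starting fluorescence not abnormally high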;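 also: negative B-score means reduced calcium response which marks RGS4 activation or potentiation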
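Also added: carbachol at ECmax as muscarinic agonist stimulus; Assay system: HEK293 cells with stable M3R and inducible RGS4; Timing: overnight RGS4 induction, 30 min dye load 37 °C, 20 min compound RT; Measured by: Fluo4-AM (2 µM) calcium-flux fluorescence, kinetic read.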
MrgX1 agonist = activates human MrgX1 receptor signaling; Q96LB2; MrgX1-HEK293 cells, Fluo-4 calcium fluorescence, agonist mode; stronger effect = higher value; B-score at 10 µM; 0.44% of 310,000 active;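 active = calcium response B-score plate-corrected fluorescence ratio at least 3 library SD, with starting fluorescence B-score inside 5 SD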
Target sequence (Q96LB2 whole entry, looked up): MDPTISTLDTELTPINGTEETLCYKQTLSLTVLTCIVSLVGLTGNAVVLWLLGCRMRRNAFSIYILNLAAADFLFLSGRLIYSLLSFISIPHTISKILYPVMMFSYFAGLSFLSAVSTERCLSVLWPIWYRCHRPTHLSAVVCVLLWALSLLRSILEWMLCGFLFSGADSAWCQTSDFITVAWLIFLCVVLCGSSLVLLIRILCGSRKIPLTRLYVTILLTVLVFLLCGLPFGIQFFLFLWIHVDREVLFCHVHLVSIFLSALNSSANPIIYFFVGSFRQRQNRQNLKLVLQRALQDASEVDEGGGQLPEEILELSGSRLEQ
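Assay system: stable human MrgX1 HEK293 cell line. Quantity: 15,000 cells per well. Schedule: cells plated overnight, dye loaded 0.5 h 37 °C, 0.5 h room temperature. Detection: Fluo-4 NW calcium-flux fluorescence, kinetic read. Read-out basis: peak-minus-minimum fluorescence over baseline, converted to B scores. Control set: positive and negative control wells on each plate.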
RGS4 inh = human RGS4 inhibition | 0.45% of 310,000 active | B-score at 10 µM | HEK293 M3R/RGS4 inducible, Fluo-4 calcium flux; stronger effect = higher value; triggered by carbachol at its EC20 | P49798;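 active = B-score, a plate-corrected calcium signal, over three deviations above library mean, with baseline fluorescence within five deviations of library mean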;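 also: RGS4 expression induced by doxycycline in cells with stable M3 receptor; B-score is computed from the integrated fluorescence ratio over baseline after carbachol; higher B-score means a larger calcium signal and so more RGS4 inhibition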
Target sequence (P49798 whole entry, looked up): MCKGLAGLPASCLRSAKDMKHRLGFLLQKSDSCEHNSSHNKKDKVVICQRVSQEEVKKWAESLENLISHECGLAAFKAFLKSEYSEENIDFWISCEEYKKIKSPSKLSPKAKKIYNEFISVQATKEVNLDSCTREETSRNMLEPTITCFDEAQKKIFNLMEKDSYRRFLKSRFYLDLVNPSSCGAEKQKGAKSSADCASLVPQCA
MrgX1 antag = human MrgX1 receptor antagonism, primary screen; MRGX1-HEK293 calcium flux, Fluo-4, BAM8-22 antagonism; stronger effect = lower value; B-score at 10 µM; 1.3% of 310,000 active; AID 588676;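 active = calcium-response B-score plate-corrected more than 3 library SD below zero, starting fluorescence within 5 deviations, no agonist response on first addition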;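 also: peak minus trough fluorescence over baseline after final BAM8-22 challenge near maximal dose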
MrgX1 allo act = human MrgX1 positive allosteric modulation, primary screen. 0.63% of 310,000 active. B-score at 10 µM. Q96LB2. MrgX1-HEK293, Fluo-4 calcium flux, FDSS; stronger effect = higher value;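 active = plate-corrected calcium response at least 3 library SD above typical, normal starting fluorescence, not activating the receptor alone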;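 also: compound read alongside a low EC10 to EC30 dose of BAM8-22 agonist; peak minus trough fluorescence over baseline measured at the second addition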
RGS4 act valid = RGS4 activation, validation assay; shares compounds with RGS4 act; HEK293 M3R/RGS4 inducible, carbachol calcium flux Fluo4; inhibition, % at 10 µM; 89% of 1,100 active; AID 602282;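 active = inhibition above 3 SD of the buffer control wells, cut at about 41% in these data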;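 also: signal is the integrated peak-minus-minimum Fluo4 fluorescence over baseline ratio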
RGS4 act ctr = RGS4 activator counter-screen hit in non-induced cells. inhibition, % at 10 µM. shares compounds with RGS4 act. 82% of 1,100 active. HEK293 M3R non-induced RGS4, Fluo4 calcium flux; after carbachol challenge at its EC90;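 active = inhibition exceeding 3 SD of buffer-only control wells, cut at about 26% in these data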;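 also: percent drop in integrated peak-minus-baseline over baseline Fluo4 ratio after carbachol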
* hit, by the source's call; i = inactive; . = no result shown. A selection: hits, their analogues and other compounds. The true share with any hit is near 3.5%.

SMILES	RGS4 act	MrgX1 agonist	RGS4 inh	MrgX1 antag	MrgX1 allo act	RGS4 act valid	RGS4 act ctr
Cc1ccc(CCNC(=O)C23CN(Cc4ccccc4)CC2C(c2cccc([N+](=O)[O-])c2)=NO3)cc1 (stereo not drawn)	i	i	i	i	i	.	.
O=C(c1ccc2c(c1)OCO2)C1CCCN(C2CCN(CCc3ccccc3)CC2)C1 (stereo not drawn)	-13.2*	i	i	i	i	87.0*	55.3*
CN(Cc1ccc(F)cc1)C(=O)c1cccc(S(=O)(=O)N2CCN(c3ccc(F)cc3)CC2)c1	-7.62*	i	i	i	i	40.5*	83.8*
COc1cc(-c2nnc(SCC(=O)NC3CCCC3)n2C)cc(OC)c1O	i	i	i	i	i	.	.
OCCC1CN(C/C(Cl)=C/c2ccccc2)CCN1C1CCCC1 (stereo not drawn)	-10.5*	i	i	i	i	70.5*	83.8*
CC(NC(=O)Cc1ccc(NC2=NC3CS(=O)(=O)CC3S2)cc1)c1ccccc1 (stereo not drawn)	i	i	i	i	i	.	.
Cc1ccc(/C=C2\C(=N)N3N=C(CC(=O)N4CCCCC4)SC3=NC2=O)cc1	i	i	i	i	i	.	.
COc1ccc(S(=O)(=O)N2CCN(Cc3ccc4c(c3)OCO4)CC2)cc1	-10.6*	i	i	i	i	61.5*	83.8*
CCc1ccc(NC(=O)c2sc3nc(C)nc(N4CCN(c5ccccn5)CC4)c3c2C)cc1	-8.48*	i	i	i	i	63.5*	83.8*
O=C(c1ccco1)N1CCN(c2nc(C3CC3)nc3sc4c(c23)CCCC4)CC1	-8.52*	i	i	i	i	87.0*	45.3*
COc1ccc(C(O)(CCN2CCCCC2)C2CCCCC2)cc1 (stereo not drawn)	-10.3*	i	i	i	i	92.0*	95.3*
COc1ccc(Cn2c(=O)n(Cc3ccco3)c(=N)c3c4c(sc32)COC(C)(C)C4)cc1	.	i	.	i	i	.	.
O=S(=O)(Nc1nc2ccccc2nc1Cl)c1cccc(C(F)(F)F)c1	i	i	i	i	i	.	.
c1ccc(COc2ccc(CN3CCN(c4ccccn4)CC3)cc2)cc1	-8.32*	i	i	i	i	89.5*	58.3*
Cc1nc(=O)c(-c2ccccc2)c(C)n1-c1ccc(S(N)(=O)=O)cc1	i	i	i	i	i	.	.
CCOC(=O)C1CCCN(C(=S)Nc2cccc(Cl)c2C)C1 (stereo not drawn)	i	i	i	i	i	.	.
CC(C)(C)OC(=O)N1CCCC1C(=O)NC(Cc1ccccc1)C(=O)O (stereo not drawn)	i	i	i	i	i	.	.
O=C(Cn1cc(C(F)(F)F)ccc1=O)Nc1ccccc1	i	i	i	i	i	.	.
COc1ccc(/C=N\NC(=O)c2ccccc2)cc1COc1ccccc1	i	i	i	i	i	.	.
O=C(NCCc1csc(-c2cccnc2)n1)c1ccc(Cl)cc1	i	i	i	i	i	.	.
S=C(NCc1ccco1)N1CCN(C(c2ccccc2)c2ccccc2)CC1	-9.76*	i	i	i	i	65.5*	0.0
Cc1cccc(S(=O)(=O)N2CCN(Cc3ccc4c(c3)OCO4)CC2)c1	-10.1*	i	i	i	i	67.5*	83.8*
N#Cc1c(NC(=O)c2cccc(S(=O)(=O)Nc3ccc(C(=O)O)cc3)c2)sc2c1CCCC2	i	i	i	i	i	.	.
COc1ccc(C(=O)N=c2sc3c(C)ccc(OC)c3n2C)cc1OC	-7.72*	i	i	i	i	86.5*	50.3*
CC(C)(C)CC(=O)Nc1ccc(-c2nnc3n2CCCCC3)cc1	i	i	i	i	i	.	.
SMILES	RGS4 act	MrgX1 agonist	RGS4 inh	MrgX1 antag	MrgX1 allo act	RGS4 act valid	RGS4 act ctr
CCC(C(=O)OCC(=O)Nc1cc(Cl)cc(Cl)c1)c1ccccc1 (stereo not drawn)	-8.43*	i	i	i	i	73.5*	25.8*
COc1ccc(S(=O)(=O)N2CCCCC2)cc1NC(=O)C1COc2ccccc2O1 (stereo not drawn)	-12.7*	i	i	i	i	74.0*	83.8*
O=S(=O)(Nc1nc2ccccc2[nH]1)c1ccc(Cl)cc1	-9.42*	i	i	i	i	91.5*	90.3*
COc1ccc(/C=C2\SC(=S)N(CCC(=O)Nc3ccccc3C(=O)O)C2=O)cc1	i	i	i	i	i	.	.
C/C(=N\NC(=O)C1(C)CC1(Br)Br)c1cccc(NC(=O)c2ccc(C)o2)c1 (stereo not drawn)	-12.1*	i	i	i	7.01*	91.5*	81.3*
CNC[C@H](O)c1cccc(O)c1	i	i	i	i	i	.	.
Cc1nccn1C(c1ccccc1)c1ccccc1	i	i	i	i	i	.	.
COc1ccc(-c2nnc(SCc3ccccn3)n2C)cc1	i	i	i	i	i	.	.
CC(C)(O)C#Cc1ccc(CN2CCCC(CO)(Cc3cccc(Cl)c3)C2)cc1 (stereo not drawn)	-8.98*	i	i	i	i	76.0*	31.3*
Cc1ccccc1N1CCN(C2CCCN(C(=O)c3cn4cccc(C)c4n3)C2)CC1 (stereo not drawn)	-9.66*	.	i	.	.	50.5*	0.0
CN(C)S(=O)(=O)Nc1ccccc1F	i	i	i	i	i	.	.
COC(=O)NC(=S)Nc1ccc(Oc2ccc(Cl)cc2Cl)c(Cl)c1	-7.77*	i	i	i	i	92.5*	70.3*
Cc1ccc(C(=O)N2CCN(c3ccc(NC(=O)COc4ccccc4C)cc3)CC2)cc1	-8.39*	i	i	i	i	61.0*	39.3*
Cc1[nH]c(=O)nc(SCc2cccc(Cl)c2)c1C#N	i	i	i	i	i	.	.
CC(=O)N1CCOc2ccc(S(=O)(=O)N3CCC(C(=O)Nc4ccc(C)cc4C)CC3)cc21	-8.63*	i	i	i	i	0.0	0.0
Clc1ccc(Nc2ccc(NCc3ccccc3)nn2)cc1	-7.57*	i	i	i	i	0.0	0.0
Cc1cc(Br)ccc1OCCCCN1CCC(C)CC1	-8.48*	i	i	i	i	89.0*	64.3*
Cc1ccccc1N1CCN(C2CCCN(C(=O)c3ccccn3)C2)CC1 (stereo not drawn)	i	i	i	i	i	.	.

Assay outcomes as filed in PubChem.
